In PMC5553550 (Nature nanotechnology, 2017):

Key:
pSmad1/5 = assay: Western blot of Smad phosphorylation in C2C12 cells; assay type: cell-based, mouse
[1] = tested on: BMP-2 signaling in C2C12 cells; assay: BMP-2 induced ALP activity in C2C12 cells; assay type: cell-based, mouse; details: BMP-2 75 ng/mL, 3 days; for enhancement of BMP-2 induced ALP activity, in words: PA or monosaccharide 25 μM, n = 8
[2] = tested on: BMP-4 signaling in C2C12 cells; assay: BMP-4 induced ALP activity in C2C12 cells; assay type: cell-based, mouse; details: BMP-4 75 ng/mL, monosaccharide 1 25 μM, 3 days; n = 8
Procedure, shortened: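 C2C12 cells were co-treated with BMP-4 (75 ng/mL) and either the glycopeptide amphiphile nanostructure or the free sulfated monosaccharide, each at 25 μM. Osteoblast differentiation was read out as alkaline phosphatase (ALP) activity. Results are reported as mean ± SEM with n = 8.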

[3] = SAXS / cryo-TEM of self-assembly; assay type: physicochemical; details: cryo-TEM at 25 μM or SAXS
C2C12 cells = assay: Mineralization assay; assay type: cell-based, mouse; details: BMP-2 100 ng/mL; heparin 0.62 μM (10 μg/mL) or PA 25 μM; 10 days
BMP-2 = details: known effect; ref [4],[5]; cited from earlier work
noggin [4] = assay: SPR binding to immobilized noggin; details: heparin 0.01-100 µM or PA 1 10-60 µM; HEPES buffer pH 7.6, 25 °C
noggin [5] = details: C2C12 cells; ref [5],[41]; cited from earlier work

| Compound | BMP-2 mediated Smad phosphorylation with LDN-193189 (pSmad1/5; LDN-193189 0.5 μM, BMP-2 75 ng/mL, regardless of heparin or PA 1) | enhancement of BMP-2 induced ALP activity, in words [1] | amplification of BMP-4 signaling (ALP activity) [2] | self-assembly / supramolecular structure [3] | matrix mineralization of C2C12 cells (C2C12 cells) | half-life of BMP-2 (BMP-2) | enhancement of ALP expression vs BMP-2 alone, factor ([1]; normalized to DNA, dose response for heparin and HS) | pSmad1/5 accumulation with BMP-2 (pSmad1/5; BMP-2 75 ng/mL, 3 h, heparin 0.62 μM or PA 1 25 μM, n = 3) | pSmad1/5 accumulation without BMP-2 (pSmad1/5; heparin 0.62 μM or PA 1 25 μM, no BMP-2) | SPR binding to noggin (noggin [4]) | effect on noggin activity (noggin [5]) |
| --- | --- | --- | --- | --- | --- | --- | --- | --- | --- | --- | --- |
| c1ccc2c(-c3cnn4cc(-c5ccc(N6CCNCC6)cc5)cnc34)ccnc2c1 [LDN-193189] | impeded the BMP-2 mediated phosphorylation of Smads | – | – | – | – | – | – | – | – | – | – |
| CC(=O)N[C@H]1[C@H](OCCN=[N+]=[N-])O[C@H](COS(=O)(=O)O)[C@@H](OS(=O)(=O)O)[C@@H]1OS(=O)(=O)O [monosaccharide 1, 2-Azidoethyl 2-acetamido-3,4,6-tri-O-sulfo-2-deoxy-β-D-glycopyranoside] | – | found this not to be the case | found this not to be the case | absence of any significant supramolecular structure | – | – | – | – | – | – | – |
| Heparin | – | more potent response than HS | – | – | inhibited BMP-2 (100 ng/mL) dependent mineralization | prolong the half-life of BMP-2 | 5 | significantly higher relative to that with BMP-2 alone | did not enhance accumulation of pSmad proteins | did not observe a strong binding to noggin | binds and inhibits noggin activity, thereby rescuing BMP signaling and the subsequent ALP expression in C2C12 cells |
